For data set [1], the target named is Mitogen-activated protein kinase kinase kinase 8 (Homo sapiens, UniProt P41279). The data set is described as follows: Inhibition of Tpl2 by ELISA.
Data set [2] concerns the target Epidermal growth factor receptor (Homo sapiens, UniProt P00533).
A further data set in a line: physchem. The following applies: buffer, pH 7.4.
For another data set, the system named is Blood. In words: Inhibition of LPS-stimulated TNFalpha production in human blood. The data set is classed as functional.
The subject of another data set is Monocyte. In words: Inhibition of LPS-stimulated TNFalpha production in monocytes. The data set is classed as functional, Homo sapiens.
Data set [3] has as its target Protein kinase C alpha type (Homo sapiens, UniProt P17252). The data set is described as follows: Inhibition of PKCalpha.
A further data set concerns the target CaM kinase II (Homo sapiens, UniProt Q13557+Q13555+Q13554+Q9UQM7).
Data set [4] deals with Mitogen-activated protein kinase 14 (Homo sapiens, UniProt Q16539). In words: Inhibition of p38alpha.
For another data set, the target named is Cytochrome P450 3A4 (Homo sapiens, UniProt P08684).
The target in data set [5] is Proto-oncogene tyrosine-protein kinase Src (Homo sapiens, UniProt P12931). The data set is described as follows: Inhibition of Src.
Data set [6] in a line: Permeability at pH 7.4 by PAMPA method. It is filed as ADME. The following applies: read-out: permeability. The gist of the method:
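Passive permeability was measured by high-resolution PAMPA at pH 7.4.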
For orientation: PAMPA measures passive passage across an artificial lipid membrane.

Data set [7] addresses MAP kinase-activated protein kinase 2 (Homo sapiens, UniProt P49137). In words: Inhibition of MK2.
Data set [8] in a line: Plasma clearance in Sprague-Dawley rat at 5 mg/kg, iv. Further details: dose 5 mg/kg, route intravenous. The data set is classed as ADME, organism-based. The essentials: (§1)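 Female Sprague-Dawley rats were dosed by the iv or oral route. Parameters are reported as means of individual-animal pharmacokinetic values.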
The target of data set [9] is Ribosomal protein S6 kinase beta-1 (Homo sapiens, UniProt P23443). In words: Inhibition of S6K.
Data set [10] has as its target cAMP-dependent protein kinase (PKA) (Homo sapiens, UniProt P22694+P17612+P22612). In words: Inhibition of PKA. The data set is classed as protein assay.
The nature of data set [11]: Volume of distribution at steady state in Sprague-Dawley rat at 5 mg/kg, iv. It is filed as ADME, organism-based. Further details: dose 5 mg/kg, route intravenous. The conditions noted are these: in vivo, read-out: Vss. The gist of the method:
as §1

Data set [12] can be described thus: Half life in Sprague-Dawley rat at 5 mg/kg, iv. The data set is classed as ADME, organism-based. Also on record: dose 5 mg/kg, route intravenous. The following applies: in vivo. The gist of the method: as §1
Data set [13] can be described thus: Bioavailability in Sprague-Dawley rat at 25 mg/kg, po. The data set is classed as ADME, organism-based. The following applies: in vivo. The essentials:
as §1

A further data set has as its system Rattus norvegicus. The data set is described as follows: AUC (0 to infinity) in Sprague-Dawley rat at 25 mg/kg, po. It is filed as ADME, organism-based, Plasma. Also on record: dose 25 mg/kg, route oral. The conditions noted are these: in vivo. The gist of the method: as §1
Data set [14] in a line: Half life in Sprague-Dawley rat at 25 mg/kg, po. The data set is classed as ADME, organism-based. Also on record: dose 25 mg/kg, route oral. The following applies: in vivo. The gist of the method:
as §1

In another data set the target is CYP3A4 (Homo sapiens, UniProt P08684). The data set is described as follows: Inhibition of CYP3A4 at 3 uM. It is filed as ADME.

Values after ≈ are worked out from the molar mass of the structure shown.

A word on the IC50: it is the concentration that inhibits the measured activity by half. High values mean a need for much substance, low ones inhibition by little substance. By solubility is commonly meant the concentration that dissolves in the medium under given conditions. One may read the clearance as the volume of plasma or blood freed of the substance per unit of time. A high value points to a high capacity for elimination. What is called half-life is how long it takes for the measured level to halve. A higher half-life goes with slow decline. In general, bioavailability refers to dose-corrected exposure relative to a reference, in per cent. The low end stands for little systemic uptake, the high end for much systemic uptake. As usually defined, the inhibition is the share of the control response that was lost under treatment. A low value points to a weak effect.

Chain of Mitogen-activated protein kinase kinase kinase 8 (P41279 whole entry): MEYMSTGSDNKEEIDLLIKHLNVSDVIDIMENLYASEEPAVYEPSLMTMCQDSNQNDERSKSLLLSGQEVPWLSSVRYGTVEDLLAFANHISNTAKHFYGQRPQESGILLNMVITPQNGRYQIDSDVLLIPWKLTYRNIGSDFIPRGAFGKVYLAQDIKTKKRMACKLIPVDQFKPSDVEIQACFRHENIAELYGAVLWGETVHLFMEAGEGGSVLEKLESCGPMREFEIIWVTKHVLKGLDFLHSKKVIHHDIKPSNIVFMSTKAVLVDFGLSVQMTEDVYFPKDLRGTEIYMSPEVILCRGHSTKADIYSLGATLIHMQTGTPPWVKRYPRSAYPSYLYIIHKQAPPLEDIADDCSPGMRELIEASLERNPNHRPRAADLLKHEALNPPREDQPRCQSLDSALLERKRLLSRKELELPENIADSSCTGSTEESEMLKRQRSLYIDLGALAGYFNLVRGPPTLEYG
Chain of Epidermal growth factor receptor (P00533 whole entry): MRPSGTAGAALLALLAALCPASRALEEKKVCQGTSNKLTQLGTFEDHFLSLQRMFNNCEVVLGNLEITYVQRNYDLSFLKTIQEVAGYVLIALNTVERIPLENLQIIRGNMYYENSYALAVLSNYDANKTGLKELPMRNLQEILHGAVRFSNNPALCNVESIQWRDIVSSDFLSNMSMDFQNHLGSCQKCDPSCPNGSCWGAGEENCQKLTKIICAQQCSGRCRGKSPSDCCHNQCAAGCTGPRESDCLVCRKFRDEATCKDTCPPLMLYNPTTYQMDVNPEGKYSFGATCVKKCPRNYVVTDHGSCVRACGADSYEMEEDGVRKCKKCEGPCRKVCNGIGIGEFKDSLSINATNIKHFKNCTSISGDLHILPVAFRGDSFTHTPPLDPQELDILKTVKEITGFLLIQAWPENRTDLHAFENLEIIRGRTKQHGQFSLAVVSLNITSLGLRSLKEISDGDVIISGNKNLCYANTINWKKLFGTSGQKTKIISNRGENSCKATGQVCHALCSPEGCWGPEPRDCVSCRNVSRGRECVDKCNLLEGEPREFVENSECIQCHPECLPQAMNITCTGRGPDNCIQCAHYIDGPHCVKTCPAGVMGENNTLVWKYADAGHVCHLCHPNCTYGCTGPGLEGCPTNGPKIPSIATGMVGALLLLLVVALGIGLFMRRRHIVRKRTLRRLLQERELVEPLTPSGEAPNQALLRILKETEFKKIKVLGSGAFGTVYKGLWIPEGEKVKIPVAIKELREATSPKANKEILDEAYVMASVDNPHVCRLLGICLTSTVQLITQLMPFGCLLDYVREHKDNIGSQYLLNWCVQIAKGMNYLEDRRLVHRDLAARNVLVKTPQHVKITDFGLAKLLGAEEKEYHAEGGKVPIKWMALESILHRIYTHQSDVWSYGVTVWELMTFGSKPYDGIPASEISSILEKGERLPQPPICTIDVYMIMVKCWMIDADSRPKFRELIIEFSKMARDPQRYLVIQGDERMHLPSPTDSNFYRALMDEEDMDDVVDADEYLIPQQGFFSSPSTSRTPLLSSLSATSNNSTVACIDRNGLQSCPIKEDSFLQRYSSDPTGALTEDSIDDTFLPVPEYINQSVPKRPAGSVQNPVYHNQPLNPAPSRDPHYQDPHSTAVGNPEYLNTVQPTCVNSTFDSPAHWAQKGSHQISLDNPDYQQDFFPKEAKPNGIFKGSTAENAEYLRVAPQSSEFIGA
Chain of Proto-oncogene tyrosine-protein kinase Src (P12931 2-536 limits assumed): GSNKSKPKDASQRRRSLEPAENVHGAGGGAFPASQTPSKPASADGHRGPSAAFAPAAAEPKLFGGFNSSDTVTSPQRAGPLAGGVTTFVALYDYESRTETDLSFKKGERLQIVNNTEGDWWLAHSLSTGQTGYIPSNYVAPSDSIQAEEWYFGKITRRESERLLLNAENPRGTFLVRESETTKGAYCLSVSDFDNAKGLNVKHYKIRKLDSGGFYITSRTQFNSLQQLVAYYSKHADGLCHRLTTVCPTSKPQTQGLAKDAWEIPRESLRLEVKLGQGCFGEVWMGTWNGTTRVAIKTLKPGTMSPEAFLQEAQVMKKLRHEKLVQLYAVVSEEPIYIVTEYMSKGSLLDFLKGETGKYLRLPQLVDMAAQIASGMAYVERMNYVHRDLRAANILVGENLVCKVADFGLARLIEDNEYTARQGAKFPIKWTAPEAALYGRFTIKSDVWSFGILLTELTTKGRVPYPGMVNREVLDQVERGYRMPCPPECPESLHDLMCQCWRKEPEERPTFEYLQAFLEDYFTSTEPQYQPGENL
Chain of MAP kinase-activated protein kinase 2 (P49137 whole entry): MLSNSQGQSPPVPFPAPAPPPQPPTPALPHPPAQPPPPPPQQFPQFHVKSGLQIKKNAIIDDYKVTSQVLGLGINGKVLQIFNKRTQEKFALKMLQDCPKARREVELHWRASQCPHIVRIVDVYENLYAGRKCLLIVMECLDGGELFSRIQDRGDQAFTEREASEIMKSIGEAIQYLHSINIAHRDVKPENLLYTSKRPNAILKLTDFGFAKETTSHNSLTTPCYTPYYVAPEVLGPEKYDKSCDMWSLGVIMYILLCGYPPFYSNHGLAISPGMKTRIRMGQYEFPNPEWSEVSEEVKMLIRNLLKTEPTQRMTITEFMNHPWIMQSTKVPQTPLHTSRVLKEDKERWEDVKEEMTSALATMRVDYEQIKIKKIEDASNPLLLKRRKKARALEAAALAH
Chain of Mitogen-activated protein kinase 14 (Q16539 whole entry): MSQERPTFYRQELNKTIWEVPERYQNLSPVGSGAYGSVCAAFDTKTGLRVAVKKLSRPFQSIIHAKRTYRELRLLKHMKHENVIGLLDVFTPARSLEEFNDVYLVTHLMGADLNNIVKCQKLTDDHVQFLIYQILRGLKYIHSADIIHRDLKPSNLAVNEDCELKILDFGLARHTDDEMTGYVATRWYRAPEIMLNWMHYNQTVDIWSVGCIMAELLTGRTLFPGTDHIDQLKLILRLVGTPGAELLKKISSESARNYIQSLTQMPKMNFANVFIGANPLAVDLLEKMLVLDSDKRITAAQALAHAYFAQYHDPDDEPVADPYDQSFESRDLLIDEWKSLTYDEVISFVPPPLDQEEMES
Chain of Ribosomal protein S6 kinase beta-1 (P23443 whole entry): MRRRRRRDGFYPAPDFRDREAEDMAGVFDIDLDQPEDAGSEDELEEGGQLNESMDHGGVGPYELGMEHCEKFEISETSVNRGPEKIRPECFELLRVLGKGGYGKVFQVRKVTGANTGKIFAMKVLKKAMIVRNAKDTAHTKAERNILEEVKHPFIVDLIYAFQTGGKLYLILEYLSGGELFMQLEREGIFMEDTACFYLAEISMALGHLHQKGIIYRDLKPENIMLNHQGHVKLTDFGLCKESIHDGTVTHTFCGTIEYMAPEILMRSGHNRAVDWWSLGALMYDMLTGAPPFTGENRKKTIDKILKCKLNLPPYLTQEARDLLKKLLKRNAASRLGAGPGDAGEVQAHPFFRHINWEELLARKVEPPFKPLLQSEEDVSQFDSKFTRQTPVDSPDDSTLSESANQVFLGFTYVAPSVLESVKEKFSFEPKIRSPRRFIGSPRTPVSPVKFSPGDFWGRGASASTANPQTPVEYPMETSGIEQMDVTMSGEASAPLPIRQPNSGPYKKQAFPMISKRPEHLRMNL
Chain of Cytochrome P450 3A4 (P08684 whole entry): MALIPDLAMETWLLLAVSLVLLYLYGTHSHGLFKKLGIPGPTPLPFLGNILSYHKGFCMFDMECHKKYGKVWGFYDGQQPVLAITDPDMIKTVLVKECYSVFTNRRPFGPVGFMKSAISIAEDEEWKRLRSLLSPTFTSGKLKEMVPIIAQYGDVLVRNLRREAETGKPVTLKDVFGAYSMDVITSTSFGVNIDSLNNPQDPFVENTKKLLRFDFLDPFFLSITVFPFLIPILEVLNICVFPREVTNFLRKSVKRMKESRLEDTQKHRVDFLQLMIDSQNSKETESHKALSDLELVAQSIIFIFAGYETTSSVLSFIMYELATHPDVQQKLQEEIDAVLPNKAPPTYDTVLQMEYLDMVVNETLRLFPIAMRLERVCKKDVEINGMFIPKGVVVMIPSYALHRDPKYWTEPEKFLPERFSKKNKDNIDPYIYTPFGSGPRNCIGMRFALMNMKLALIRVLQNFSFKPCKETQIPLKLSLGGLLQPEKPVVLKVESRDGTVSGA
Chain of CYP3A4 (P08684 whole entry): as above

For the compound `N#Cc1cnc2c(Br)cc(NCc3c[nH]cn3)cc2c1Nc1ccc(F)c(Cl)c1`, the IC50 in [1] was found to be 0.01 µM; in [2], 3.3 µM. Besides, the concentration in solution in the data set “physchem” (solubility) was 0.002 mg/mL (≈ 4.24 µM). This compound came in with an Activity in the data set with Blood of more than 10 µM. Also, in the data set on Monocyte, the Inhibitory concentration was determined as 370 nM.

In the case of `N#Cc1cnc2c(Cl)cc(NCc3nn[nH]n3)cc2c1Nc1ccc(F)c(Cl)c1`, in data set [1], inhibition was half-maximal at 0.002 µM (IC50). Moreover, the Activity in the data set on Blood is more than 20 µM. In the data set with Monocyte, this compound registered an Inhibitory concentration of more than 5000 nM.

`CN(C)CCCc1[nH]cnc1CNc1cc(Cl)c2ncc(C#N)c(Nc3ccc(F)c(Cl)c3)c2c1` returned an Activity in the data set on Blood of 15.2 µM.

In the case of `N#Cc1cnc2c(C(F)(F)F)cc(NCc3c[nH]cn3)cc2c1Nc1ccc(F)c(Cl)c1`, the results for the IC50 in data set [1] and in data set [2] were 0.16 µM and more than 20 µM, respectively. The Activity in the data set on Blood is more than 10 µM. Besides, the Inhibitory concentration in the data set with Monocyte is on record as 600 nM.

In data set [2], `C[S+]([O-])c1cc(NCc2c[nH]cn2)cc2c(Nc3ccc(F)c(Cl)c3)c(C#N)cnc12` (centres undefined) showed an IC50 of 5 µM. The Activity in the data set with Blood was found to be 13.3 µM. In the data set on Monocyte, this compound showed an Inhibitory concentration of 2130 nM.

In turn, `Cn1cncc1CNc1cc(Cl)c2ncc(C#N)c(Nc3ccc(F)c(Cl)c3)c2c1` displayed an Activity in the data set with Blood of more than 20 µM.

On to `CCCc1[nH]cnc1CNc1cc(Cl)c2ncc(C#N)c(Nc3ccc(F)c(Cl)c3)c2c1`, for which the IC50 was more than 40 µM in data set [3]; more than 40 µM at CaM kinase II; more than 40 µM in data set [4]; 16 µM against Cytochrome P450 3A4; more than 40 µM in data set [5]; 62.7 µM in [7]. Further, the figures for the IC50 in data set [9] and in data set [10] were 18.8 µM and 76.1 µM, respectively. The solubility in “physchem” was less than 0.01 mg/mL. The Activity in the data set with Blood stood at 5.6 µM. Besides, the Papp in data set [6] is less than 50 nm/s. In the data set on Monocyte, this compound showed an Inhibitory concentration of 220 nM. In addition, the clearance in [8] was more than 6 L/h/kg. The Vd in data set [11] is 12.2 L/kg. The same compound gave a half-life in data set [12] of 1.2 h.

For the compound `N#Cc1cnc2c(OCC(O)CO)cc(NCc3cnc[nH]3)cc2c1Nc1ccc(F)c(Cl)c1` (centres undefined), the midpoint of inhibition in data set [1], the IC50, lay at 0.83 µM.

With `N#Cc1cnc2c(Cl)cc(NCc3cccc[n+]3[O-])cc2c1Nc1ccc(F)c(Cl)c1`, the IC50 is more than 40 µM in data set [3]; 2.9 µM in data set [2]; more than 40 µM at CaM kinase II; more than 40 µM in [4]; 18 µM against Cytochrome P450 3A4; more than 40 µM in data set [5]. Moreover, the IC50 in data set [7] is 40.1 µM; in [9] it was more than 40 µM; in data set [10], more than 40 µM. The solubility in the data set “physchem” is less than 0.01 mg/mL. Moreover, in data set [13], the bioavailability is less than 1%. In the data set on Rattus norvegicus, this compound registered an AUC/dose of less than 10 ng·kg·h/mg/mL. Also, the Activity in the data set on Blood was 11.4 µM. In addition, the Papp in [6] is less than 50 nm/s. The compound further had an Inhibitory concentration with Monocyte of 1500 nM. Further, in [8], the clearance is 2.28 L/h/kg. The figures for the half-life in [14] and in [12] were 4.2 h and 0.8 h, respectively. The Vd in data set [11] stood at 1.6 L/kg.

Turning to `CC(=O)c1cc(NCc2c[nH]cn2)cc2c(Nc3ccc(F)c(Cl)c3)c(C#N)cnc12`, in data set [2], the IC50 was 0.156 µM. In the data set with Blood, this compound showed an Activity of more than 10 µM. The Inhibitory concentration in the data set on Monocyte is 580 nM.

In the case of `N#Cc1cnc2c(F)cc(NCc3c[nH]cn3)cc2c1Nc1ccc(F)c(Cl)c1`, the concentration for half-maximal inhibition (IC50) in data set [1] is 0.02 µM; in [3], more than 40 µM; in data set [4], more than 40 µM; in data set [5], 20 µM; in data set [7] it was more than 40 µM; in data set [9], more than 40 µM. This compound also returned an IC50 in [10] of 10.3 µM. On CYP3A4, this compound showed an inhibition at 3 µM of 96%. Also, in the data set on Blood, the Activity is more than 10 µM. This compound had an Inhibitory concentration in the data set on Monocyte of 510 nM.

Take `CS(=O)(=O)CCn1cnc(CNc2cc(Br)c3ncc(C#N)c(Nc4ccc(F)c(Cl)c4)c3c2)c1`: the Activity in the data set with Blood is more than 20 µM. This compound yielded an Inhibitory concentration with Monocyte of 1000 nM.

`N#Cc1cnc2c(Br)cc(NCc3cn[nH]n3)cc2c1Nc1ccc(F)c(Cl)c1`: the IC50 in [3], in data set [9] and in [10] was more than 100 µM each time. Moreover, the solubility in the data set “physchem” is less than 0.01 mg/mL. In [13], this compound came in with a bioavailability of 2%. For the same compound, in the data set with Rattus norvegicus, the AUC/dose was less than 10 ng·kg·h/mg/mL. In addition, the Activity in the data set on Blood was 3.5 µM. Also, the Papp in [6] is less than 50 nm/s. In the data set with Monocyte, this compound returned an Inhibitory concentration of 74 nM. Moreover, in [8], the clearance turned out to be 1.74 L/h/kg. Further, the values for the half-life in data set [14] and in data set [12] were 3.9 h and 3.2 h, respectively. For the same compound, the Vd in data set [11] turned out to be 2.7 L/kg.

As for `CN(C)C(=O)c1cc(NCc2c[nH]cn2)cc2c(Nc3ccc(F)c(Cl)c3)c(C#N)cnc12`, the IC50 in data set [2] was more than 20 µM. The Activity in the data set with Blood is more than 10 µM. In the data set with Monocyte, the Inhibitory concentration was more than 1000 nM.

The compound `COC(=O)c1[nH]cnc1CNc1cc(Br)c2ncc(C#N)c(Nc3ccc(F)c(Cl)c3)c2c1` came in with an Activity with Blood of more than 20 µM. Moreover, the Inhibitory concentration in the data set with Monocyte is reported as 2000 nM.

For `N#Cc1cnc2c(Cl)cc(NCCc3c[nH]cn3)cc2c1Nc1ccc(F)c(Cl)c1`, the Activity in the data set with Blood was more than 20 µM.

Compound `N#Cc1cnc2c(Br)cc(NCc3cn(CCN4CCOCC4)cn3)cc2c1Nc1ccc(F)c(Cl)c1` yielded a solubility in “physchem” of 0.069 mg/mL (≈ 118 µM). In addition, the Activity with Blood came to 8.95 µM. In addition, the Inhibitory concentration in the data set with Monocyte worked out at 430 nM.

In turn, `N#Cc1cnc2c(Br)cc(NC(=O)Cc3cnc[nH]3)cc2c1Nc1ccc(F)c(Cl)c1` had an IC50 in [1] of more than 5 µM.

With `N#Cc1cnc2c(Cl)cc(NCc3cccnc3)cc2c1Nc1ccc(F)c(Cl)c1`, the IC50 in [2] was more than 5 µM. Moreover, the Activity in the data set on Blood came out at 20 µM. The same compound had an Inhibitory concentration in the data set on Monocyte of more than 1000 nM.

Compound `CCc1[nH]cnc1CNc1cc(Cl)c2ncc(C#N)c(Nc3ccc(F)c(Cl)c3)c2c1` came in with an Activity in the data set with Blood of 7.5 µM.

For the compound `Cn1nccc1CNc1cc(Br)c2ncc(C#N)c(Nc3ccc(F)c(Cl)c3)c2c1`, in the data set with Blood, the Activity was more than 20 µM. Further, the Inhibitory concentration in the data set with Monocyte was found to be 665 nM.

In the data set on Blood, `CC(C)c1[nH]cnc1CNc1cc(Cl)c2ncc(C#N)c(Nc3ccc(F)c(Cl)c3)c2c1` gave an Activity of 5.8 µM.

With `N#Cc1cnc2c(Cl)cc(NCC(=O)O)cc2c1Nc1ccc(F)c(Cl)c1`, it took 0.2 µM to reach half-maximal inhibition in [1] (IC50). This compound also gave an Activity in the data set with Blood of more than 20 µM. This compound also had an Inhibitory concentration with Monocyte of more than 5000 nM.

On to `N#Cc1cnc2ccc(NCc3c[nH]cn3)cc2c1Nc1ccc(F)c(Cl)c1`, for which the Activity with Blood was 3.3 µM. The compound further displayed an Inhibitory concentration with Monocyte of 600 nM.

In turn, `N#Cc1cnc2c(Cl)cc(NCc3cccc(N4CCOCC4)n3)cc2c1Nc1ccc(F)c(Cl)c1` returned an IC50 in [1] of 0.35 µM.

Consider `COc1cc(NCc2c[nH]cn2)cc2c(Nc3ccc(F)c(Cl)c3)c(C#N)cnc12`, for which the IC50 turned out to be 0.13 µM in [1] and 2.08 µM in data set [2]. Moreover, in the data set on Blood, the Activity is more than 10 µM. In the data set on Monocyte, this compound gave an Inhibitory concentration of 3000 nM.

For the compound `CC(C)c1[nH]cnc1CNc1cc(Br)c2ncc(C#N)c(Nc3ccc(F)c(Cl)c3)c2c1`, the Activity in the data set with Blood is more than 20 µM. In the data set with Monocyte, this compound registered an Inhibitory concentration of 2200 nM.

The values are drawn from ChEMBL document CHEMBL1148782, “Inhibitors of tumor progression loci-2 (Tpl2) kinase and tumor necrosis factor alpha (TNF-alpha) production: selectivity and in vivo antiinflammatory activity of novel 8-substituted-4-anilino-6-aminoquinoline-3-carbonitriles” (J Med Chem, 2007).
